Experiment [1] is described as follows: Ratio of the Ki value for human 5-HT1B receptor versus human 5-HT1F receptor. The gist of the method: (§1)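 Selectivity ratio: Ki at human 5-HT1A, 5-HT1B or 5-HT1D receptor divided by Ki at human 5-HT1F receptor. Each Ki from radioligand binding in cell lines expressing the relevant human receptor, derived from two or more experiments.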
In experiment [2] the target is T1, 5-hydroxytryptamine receptor 1F (Homo sapiens, UniProt P30939).
T1 sequence (P30939 whole entry): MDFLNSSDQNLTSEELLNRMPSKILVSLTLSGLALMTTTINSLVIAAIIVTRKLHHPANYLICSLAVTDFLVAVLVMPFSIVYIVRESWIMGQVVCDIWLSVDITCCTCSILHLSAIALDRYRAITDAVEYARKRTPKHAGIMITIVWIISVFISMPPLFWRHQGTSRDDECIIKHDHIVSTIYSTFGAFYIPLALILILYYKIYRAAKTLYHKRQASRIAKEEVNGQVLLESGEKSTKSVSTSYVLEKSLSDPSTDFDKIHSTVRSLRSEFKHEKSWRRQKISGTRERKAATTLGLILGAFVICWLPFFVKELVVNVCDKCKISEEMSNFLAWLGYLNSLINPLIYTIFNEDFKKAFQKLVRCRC
Description: In vitro binding affinity for human 5-hydroxytryptamine 1F receptor. The gist of the method:
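Radioligand binding in cell lines expressing the human 5-HT receptor; Ki reported as mean of three or more experiments with SEM.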

The nature of experiment [3]: Ratio of the Ki value for human 5-HT1A receptor versus human 5-HT1F receptor. The method in brief:
as §1

The nature of experiment [4]: Ratio of the Ki value for human 5-HT1D receptor versus human 5-HT1F receptor. The gist of the method: as §1
The target of experiment [5] is Serotonin (5-HT) receptor (Homo sapiens) (UniProt P30939+P41595+Q13639+P28222+P46098+P08908+P28221+P28223+P28335+P28566+P34969+P50406+P47898+A5X5Y0+O95264+Q70Z44+Q8WXA8). Description: Maximum stimulation of [35S]GTP-gamma-S, binding expressed relative to the maximal effect of 5-hydroxytryptamine. The class given is functional. The gist of the method:
(§2)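 [35S]GTP-γ-S binding stimulated in mouse LM(tk-) cells expressing human 5-HT1F receptor; means of at least two separate experiments, each run in triplicate, with SEM.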
A general note: GTPγS is a poorly hydrolysed GTP analogue; its binding reports G protein activation.

The target of experiment [6] is T1, 5-hydroxytryptamine receptor 1F. Kind of experiment: Concentration required for stimulation of [35S]GTP-gamma-S, binding in mouse LM(tk-1) cells expressing the human 5-hydroxytryptamine 1F receptor. Type of experiment: functional, cell-based. The gist of the method: as §2

Molecules are shown by their SMILES. pEC50, pKi: −log10 of the molar value. Some results are limits rather than exact numbers.

The term pKi denotes the negative decadic logarithm of the Ki, by convention in mol/L. On to `Cc1oc2ccc(NC(=O)c3ccc(F)cc3)nc2c1CCN(C)C`, for which the Selectivity ratio is 42 in experiment [1], 65 in experiment [3] and 19 in experiment [4]. This compound also gave a pKi in experiment [2] of 7.87.
The term Emax denotes the maximal effect, on the per cent scale that the assay sets. A word on the pEC50: it is −log10 of the EC50, conventionally taken in molar units. `CN1CCC(c2coc3ccc(NC(=O)c4ccc(F)cc4Cl)nc23)CC1`: the figures for the Selectivity ratio in experiment [1], in experiment [3] and in experiment [4] were 177, 47 and 165, respectively. Moreover, in experiment [2], the negative logarithm of the Ki (pKi) is 8.52. The same compound registered an Emax in experiment [5] of 92%. Moreover, in experiment [6], the pEC50 was 7.56.
Take `CN1CCC(c2coc3ccc(NC(=O)c4ccc(F)cc4)nc23)CC1`: the figures for the Selectivity ratio in experiment [1], in experiment [3] and in experiment [4] were more than 1000, 134 and more than 1000, respectively. The pKi in experiment [2] was 8.51. This compound gave an Emax in experiment [5] of 88%. Besides, in experiment [6], the negative logarithm of the EC50 (pEC50) is 7.18.
Consider `CN1CCC(c2c[nH]c3ccc(NC(=O)c4ccc(F)cc4)cc23)CC1`, for which the Selectivity ratio in experiment [1] was 85; in experiment [3], 7; in experiment [4] it was 86. In experiment [2], this compound gave a pKi of 8.80.
Turning to `Cc1[nH]c2ccc(NC(=O)c3ccc(F)cc3)cc2c1CCN(C)C`, the Selectivity ratio was determined as 130 in experiment [1], 32 in experiment [3] and 200 in experiment [4]. The compound further showed a pKi in experiment [2] of 8.09.
With `CN1CCC(c2c[nH]c3ccc(NC(=O)c4ccc(F)cc4)nc23)CC1`, the Selectivity ratio in experiment [1] came out at 160; in experiment [3], 7.3; in experiment [4], 960.
As to `CN1CCC(c2coc3ccc(NC(=O)c4c(F)cc(F)cc4F)nc23)CC1`, the Selectivity ratio in experiment [1] was determined as 181; in experiment [3] it was 57; in experiment [4], 62. For the same compound, in experiment [2], the pKi was 8.64. The same compound returned an Emax in experiment [5] of 87%. The same compound had a pEC50 in experiment [6] of 7.04.
For the compound `CN1CCC(c2coc3ccc(NC(=O)c4c(F)cccc4Cl)nc23)CC1`, the Selectivity ratio in experiment [1] came out at 164; in experiment [3], 103; in experiment [4], 31. In experiment [2], this compound showed a pKi of 8.54. In addition, the Emax in experiment [5] amounted to 87%. The pEC50 in experiment [6] was 7.16.

The values above are taken from ChEMBL document CHEMBL1138691, “Substituted furo[3,2-b]pyridines: novel bioisosteres of 5-HT 1F receptor agonists” (Bioorg Med Chem Lett, 2004).
